Source: PubChem
LANA-H2A inh: blockers of LANA interaction with H2A/H2B – biochemical, FP readout, HTS, primary screen; Protein LANA1 (Human herpesvirus 8 type P (isolate GK18)), Q9QR71; cell-free LANA-H2A/H2B peptide, fluorescence polarization; inhibition, % (concentration not given with the values); hit rate 0.6% among 320,000; AID 2629, 2010; in the data active = inhibition mostly above about 10%, no sharp cut-off; inactive = mostly below about 6.7%
MEX-5 binding: MEX-5 zinc finger RNA-binding disruptors – biochemical, C. elegans, fluorescence polarization, MLPCN library, primary screen; Zinc finger protein mex-5 (Caenorhabditis elegans), Q9XUB2; activity score (negative = inhibition of binding), % at 10 µM; hit rate 0.38% among 300,000; MEX-5/FITC-TCR2 RNA binding; hits give low values; AID 1832, 2009;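 active = inhibition past about -25% in most replicates, and total fluorescence under double the plate's negative control median, limit read from the data; inconclusive = replicates evenly split on the limit, or fluorescence at least double controls; inactive = too little inhibition in most replicates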;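 also: 0% = DMSO and -100% = 5 µM competing unlabeled TCR2 RNA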
Target sequence (Q9XUB2 whole entry, looked up): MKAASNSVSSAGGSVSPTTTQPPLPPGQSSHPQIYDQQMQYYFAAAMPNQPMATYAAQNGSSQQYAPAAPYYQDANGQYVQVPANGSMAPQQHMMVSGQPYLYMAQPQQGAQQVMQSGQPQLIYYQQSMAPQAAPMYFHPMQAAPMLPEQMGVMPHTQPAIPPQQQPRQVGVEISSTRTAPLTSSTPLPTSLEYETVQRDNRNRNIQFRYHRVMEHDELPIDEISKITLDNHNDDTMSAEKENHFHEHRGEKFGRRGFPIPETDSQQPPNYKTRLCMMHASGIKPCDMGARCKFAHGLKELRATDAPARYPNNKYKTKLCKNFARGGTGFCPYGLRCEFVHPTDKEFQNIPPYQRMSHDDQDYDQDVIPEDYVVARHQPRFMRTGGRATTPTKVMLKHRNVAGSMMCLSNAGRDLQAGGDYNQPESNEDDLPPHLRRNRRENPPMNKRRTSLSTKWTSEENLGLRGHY
EBV gp42 block: Epstein-Barr virus gp42 inhibitors, primary screen, biochemical, uHTS, fluorescence polarization. Glycoprotein 42 (Epstein-Barr virus (strain AG876)), Q1HVG2. Fluorescence polarization binding assay, mP read-out. inhibition, % (tested at 21.74 µM). hit rate 0.42% among 220,000. AID 1085, 2008; in the data active = inhibition above about 50%
Target sequence (Q1HVG2 whole entry, looked up): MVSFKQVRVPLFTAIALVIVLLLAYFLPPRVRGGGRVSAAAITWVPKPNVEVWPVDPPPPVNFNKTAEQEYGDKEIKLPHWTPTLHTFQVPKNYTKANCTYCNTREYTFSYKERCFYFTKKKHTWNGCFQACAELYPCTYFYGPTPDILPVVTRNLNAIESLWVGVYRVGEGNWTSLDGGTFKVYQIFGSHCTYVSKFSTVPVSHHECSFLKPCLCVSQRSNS
RanGTP-Imp inh: inhibitors of RanGTP-importin-beta interaction, primary screen, biochemical, FRET, CFP-Ran, YFP-importin-beta, homogeneous; hit rate 1.1% among 300,000; Ran GTPase (GTP-bound) - importin-beta complex; inhibition, % (concentration not given with the values); cell-free CFP-Ran/YFP-importin-beta FRET ratio;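 active = more than half of the replicate wells show a fall in the fluorescence ratio signal beyond about 16%, limit read from the data, passing the limit was not always enough; inconclusive = exactly half of the replicate wells pass the set limit; inactive = fewer than half of replicates pass the limit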;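 also: 0% = DMSO wells and 100% = Ran loaded with GDP instead of GTP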
Runt-SMMHC FRET: inhibitors of RUNX1 Runt–CBFb-SMMHC binding, primary screen, biochemical, FRET, Cerulean-Runt, Venus-CBFb-SMMHC, uHTS | Runt-related transcription factor 1 (Homo sapiens) + Core-binding factor subunit beta … | Cerulean-Runt/Venus-CBFb-SMMHC FRET ratio 530/480, 1 h | inhibition, % at 20 µM | hit rate 0.74% among 220,000;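 active = mean inhibition across duplicate retests at 20 µM reaching about 50%, limit read from the data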;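 also: 0% = DMSO wells and 100% = wells with excess untagged CBFb-SMMHC; inhibitors lower the FRET ratio by blocking Runt binding to CBFb-SMMHC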
Runt-CBFb FRET: inhibitors of RUNX1 Runt–CBFb binding, primary screen, biochemical, FRET, Cerulean-Runt, Venus-CBFb, uHTS. Cerulean-Runt/Venus-CBFb FRET ratio 530/480, 1 h. inhibition, % at 20 µM. hit rate 0.46% among 220,000. AID 1496, 2009;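 active = inhibition over about 50% at 20 µM in the single-dose screen, limit read from the data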;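 also: 0% = DMSO wells and 100% = excess unlabeled CBFb competitor control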
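Reagent – Venus-CBFb binding partner, 100 nM · Assay system – Cerulean-tagged RUNX1 Runt domain (FRET donor) fusion protein · Input – 100 nM per protein · Incubation – two 1 h room-temperature incubations shielded from light · Measured by – FRET fluorescence · Medium – Tris buffer pH 7.5 with salts and BSA · Benchmarks – unlabeled CBFb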
* = called active by the depositor; ? = inconclusive; · = no result given; + = active, no number; ! = a repeat was not active. The list is not random: actives were taken first. Their share in the collection is about 2.4%.

SMILES | LANA-H2A inh | MEX-5 binding | EBV gp42 block | RanGTP-Imp inh | Runt-SMMHC FRET | Runt-CBFb FRET
Cc1ccc(N/C(N)=N/c2nc(C)cc(C)n2)cc1 | · | 0.9 | -1.7 | 3.2 | 2.6 | -2.9
CCC(=O)OC1(C)C(=O)C=C2C=C(c3ccsc3)OC=C2C1=O (stereo not drawn) | 2.3 | -6.8 | 1.2 | 2.6 | -18.8 | 3.8
C[C@H](NC(N)=O)C(=O)Nc1ccc(OCc2ccccc2)cc1 | 12.3* | -0.4 | -15.0 | -1.4 | -1.7 | -0.6
CCc1occc(=O)c1Oc1cc(NN2CCCCC2)c([N+](=O)[O-])cc1[N+](=O)[O-] | 0.8 | 1.1 | · | -3.1 | · | ·
N#C/C(=C\c1cc(O)c(O)c(O)c1)C(N)=O | -5.1 | -26.8* | -54.3 | 1.4 | -28.2 | 22.7
CCCN1CCc2c(sc(NC(=O)C3CCN(S(=O)(=O)c4cccs4)CC3)c2C(N)=O)C1 | 2.1 | -1.1 | · | 151.2* | · | ·
CCN(CC)c1ccc(/C=C(\C#N)C(=O)c2ccc(Br)cc2)cc1 | -15.0 | -16.4 | + | -114.5 | -192.7 | -57.3
CCc1ccc2[nH]cc(S(=O)(=O)c3ccc(C)c(C)c3)c(=O)c2c1 | -3.2 | 1.4 | · | -1.5 | · | ·
CSc1nnc(Nc2ccccc2C)s1 | -0.8 | -1.0 | -7.2 | 1.4 | -2.4 | 2.4
Cc1ccc(C)c(S(=O)(=O)N2CCCC2CNC(=O)C(=O)NCc2cccs2)c1 (stereo not drawn) | -0.3 | 0.2 | · | -4.0 | · | ·
CC(=O)N1CCc2c(sc(NC(=O)Cc3ccccc3)c2C(N)=O)C1 | -2.4 | -0.2 | · | 5.2 | · | ·
C=CCn1c(SCc2c(Cl)cccc2Cl)nnc1-c1cccnc1 | 4.0 | -2.5 | -5.5 | 7.4 | 3.1 | 0.5
CC1=C(C(=O)OCc2ccccc2)C(c2ccccc2[N+](=O)[O-])NC(=O)N1C (stereo not drawn) | -4.1 | -38.9* | · | -3.6 | · | ·
CC(C)CN1CCN(Cc2c[nH]c3ccccc23)CC1CCO (stereo not drawn) | 3.8 | -0.5 | · | -0.6 | · | ·
Oc1ccc2ccccc2c1C=Nc1ccc(Cl)cn1 | 3.0 | -0.8 | 82.0* | · | 10.9 | 23.5
COc1ccc(N/C=C/C(=O)c2ccc(OC)c(OC)c2)cc1 | 4.5 | -2.0 | -22.5 | -0.8 | -18.5 | -4.8
COc1ccc(N2C(=O)[C@@H]3[C@H](C2=O)[C@H]2c4ccccc4C=CN2[C@@H]3C(C)=O)cc1 | 1.0 | · | 53.9* | · | -35.5 | -11.5
COc1ccc(-c2nnn(CC(=O)N(CCN3CCOCC3)C(C(=O)NC3CCCC3)c3ccco3)n2)cc1 (stereo not drawn) | 6.7 | 1.0 | 3.2 | 6.9 | 5.3 | -0.8
CCCCn1c(-c2ccc(OC)cc2)nc2c(=O)n(C)c(=O)[nH]c21 | 0.0 | -0.3 | · | 1.8 | · | ·
COc1ccc(-c2sc3cc(OC)c(OC)cc3c2-c2ccc(O)cc2)cc1 | + | · | · | · | · | ·
Cc1ccccc1S(=O)(=O)N1[C@@H](c2ccc(Cl)cc2)C(C(=O)O)=CC[C@H]1c1ccc(Cl)cc1 | 60.0* | · | · | · | · | ·
Cc1oc2c(C)c3oc(=O)c(CCC(=O)NCCN4CCOCC4)c(C)c3cc2c1C | 13.6* | 0.3 | · | -10.2 | · | ·
COc1ccc(CCNC(=O)c2cnc3ccccn3c2=O)cc1 | -7.5 | 0.4 | -14.0 | -4.6 | 4.1 | -1.4
COC(=O)C1=CN(CC2CCCO2)C=C(C(=O)OC)C1c1ccsc1 (stereo not drawn) | -1.5 | 3.2 | -7.2 | 10.7 | 134.4* | 87.6*
O=[N+]([O-])c1cc(CN2CCCC2)c2cccnc2c1O | 0.0 | · | 88.2* | · | -6.5 | -1.1
SMILES | LANA-H2A inh | MEX-5 binding | EBV gp42 block | RanGTP-Imp inh | Runt-SMMHC FRET | Runt-CBFb FRET
CC(NC(=O)c1ccccc1F)C12CC3CC(CC(C3)C1)C2 (stereo not drawn) | -2.8 | -1.1 | · | 0.4 | · | ·
COc1ccc(CN(C(=O)CNC(=O)c2ccco2)C(C(=O)NCC2CCCO2)c2ccc(OC)c(OC)c2)cc1 (stereo not drawn) | -1.9 | -0.3 | · | -3.3 | · | ·
CCN1C(=O)N(S(=O)(=O)C(F)(F)F)[C@@H](c2ccccc2)C(C(=O)OC)=C1C | 2.2 | -4.4 | -11.0 | 34.8* | -0.4 | 0.5
COC(=O)c1c(NC(=O)C(C)C)sc2c1CCN(Cc1ccccc1)C2 | -11.8 | 2.2 | · | 54.3* | · | ·
CC(CCc1ccc(O)cc1)NCCc1ccc(O)c(O)c1 (stereo not drawn) | 1.9 | -7.5 | · | 40.3* | · | ·
N=C1c2ccccc2CN1NC(=O)CC12CC3CC(CC(C3)C1)C2 | 1.8 | ? | -11.9 | -2.7 | -1.7 | 0.9
O=C(O)CCN1C(=O)C2C3CC(C2C1=O)C1C(c2ccccc2)c2sc(=O)[nH]c2SC31 (stereo not drawn) | -7.5 | -1.1 | 7.6 | 21.0* | -0.7 | 12.0
CCc1c(C)c2cc(Cl)c(O)c(CN3CCCC3)c2oc1=O | 4.9 | 0.8 | · | ? | · | ·
N=c1c(C(=O)NC2CCCC2)cc2c(=O)n3ccccc3nc2n1Cc1ccccc1 | -1.1 | ? | · | 177.4* | · | ·
CC(=Nc1ccccc1)c1sc2ccccc2c1O | -0.5 | -2.8 | -7.3 | 47.7* | -6.8 | 14.1
Cn1nnnc1SCC(=O)Nc1ccccc1N1CCCCC1 | -4.9 | 1.0 | 139.7* | -4.9 | 2.2 | -4.2
C=CCN(CC=C)C(=S)Nc1cc(Cl)ccc1OC | 9.2 | 1.9 | -8.9 | -2.3 | 2.2 | -0.1
COc1ccc2c(c1OC)C(C1c3c(cc4c(c3OC)OCO4)CCN1C)OC2=O (stereo not drawn) | -1.9 | 0.7 | -0.4 | 2.3 | -2.8 | 1.8
CC1CN(c2sc(S(C)(=O)=O)nc2S(=O)(=O)c2ccc(Cl)cc2)CC(C)O1 (stereo not drawn) | -0.9 | -1.5 | · | 16.1* | · | ·
CCc1ccc(/C=C2\Oc3c(ccc(O)c3CN3CCN(C)CC3)C2=O)cc1 | 4.4 | · | -35.0 | ? | 81.2* | -10.4
O=C(Nc1ccccc1C(=O)N1CCCC1)c1ccc(Cl)cc1Cl | 18.3* | -1.3 | · | 4.1 | · | ·
